NPY-Y1 antag = antagonists of human neuropeptide Y receptor Y1 | P25929 | AID 1040 | 1% of 200,000 active | HEK293-CNG Y1 cells, membrane potential fluorescence; NPY at EC95, then isoproterenol | inhibition, % at 3.6 µM;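 active means inhibition above the campaign mean inhibition of all tested compounds plus 3 SD, cut at about 20% in these data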
Target sequence (P25929 whole entry, looked up): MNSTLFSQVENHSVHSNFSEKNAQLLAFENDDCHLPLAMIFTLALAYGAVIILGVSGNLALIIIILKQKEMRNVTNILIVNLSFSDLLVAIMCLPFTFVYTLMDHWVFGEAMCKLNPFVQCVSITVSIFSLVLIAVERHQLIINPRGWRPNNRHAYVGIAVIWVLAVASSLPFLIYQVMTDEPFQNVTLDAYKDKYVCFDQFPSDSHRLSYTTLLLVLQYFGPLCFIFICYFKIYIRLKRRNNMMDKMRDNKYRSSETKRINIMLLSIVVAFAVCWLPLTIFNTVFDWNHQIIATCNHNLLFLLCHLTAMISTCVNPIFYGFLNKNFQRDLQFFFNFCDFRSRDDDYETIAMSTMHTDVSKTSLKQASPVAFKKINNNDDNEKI
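Material: HEK293 cells with Y1 receptor plus CNG channel; times: compound incubation 1 h at room temperature, readout 45 min post-stimulation; signal: fluorescence, membrane potential probe; read-out basis: fluorescence ratio normalized to % inhibition between controls; benchmarks: full-block control isoproterenol-only wells, zero-block control NPY plus isoproterenol wells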
NPY Y2 blocker = antagonists of human neuropeptide Y receptor Y2. P49146. NPY-Y2 expressing cells, antagonist mode. inhibition, % at 2.7 µM. 0.99% of 140,000 active
NPY2 pot ag = potentiators or agonists of human neuropeptide Y receptor Y2; P49146; cells expressing NPY-Y2, potentiator/agonist read-out; 0.45% of 220,000 active; activation, % at 3.6 µM; in the data active means activation above about 27%;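 further: cells stimulated with NPY near EC25 plus isoproterenol at EC100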
NPY-Y1 PAM-ag = human NPY-Y1 potentiation or agonism, primary screen; activation, % at 3.6 µM; 0.37% of 220,000 active; P25929; AID 1304; NPY-Y1 expressing cells, potentiator/agonist activation; in the data active means activation above about 33%, passing the limit was not always enough;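 further: cells stimulated with NPY at EC10 then isoproterenol at EC100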
NPY1 antag conf = human NPY-Y1 antagonism, confirmation | shares compounds with NPY-Y1 antag | AID 1254 | HEK293-CNG NPY-Y1, membrane potential fluorescence, cAMP; NPY challenge against isoproterenol-raised cAMP | 21% of 1,200 active | inhibition, % at 3.6 µM; in the data active means inhibition above about 20%
NPY2 antag ctr = antagonizes human NPY-Y2, counter-screen to NPY-Y1 antagonists; 28% of 1,200 active; HEK293 NPY-Y2 CNG membrane potential fluorescence, antagonism; cells given NPY, then isoproterenol; AID 1255; inhibition, % at 3.6 µM; shares compounds with NPY-Y1 antag
Hits are given with their value; – = inactive; · = not tested or not shown. Hits are enriched below; roughly 1.8% of the tested compounds scored in any of these assays. Unless noted, no stated cut-off is given here; in the data, active means inhibition above about 17%; inactive means the rest.

SMILES | NPY-Y1 antag | NPY Y2 blocker | NPY2 pot ag | NPY-Y1 PAM-ag | NPY1 antag conf | NPY2 antag ctr
c1ccc2c(c1)oc1c(N3CCOCC3)ncnc12 | – | – | – | – | · | ·
O=C1N(Cc2cccc(Cl)c2)C[C@@H]2C[C@@H](c3cccn3-c3nccs3)N3CCC[C@@]123 | 26 | · | – | – | – | –
COc1cccc(OCc2nc3ncc(Br)cc3[nH]2)c1 | 24 | – | – | – | – | –
Cc1ccccc1CC1(CO)CCCN(C(=O)c2ccccc2N(C)C)C1 (stereo unspecified) | 28 | · | – | – | – | –
O=[N+]([O-])c1ccc(O)c(/C=N/NC2=NS(=O)(=O)c3ccccc32)c1 | 35.1 | · | – | – | – | –
CCOc1ccc(N=c2oc3cc(O)ccc3cc2C(=O)NCC2CCCO2)cc1 (stereo unspecified) | – | – | – | – | · | ·
O=C(O)CC/C(=C\c1ccc(N2CCOCC2)c([N+](=O)[O-])c1)c1nc2ccccc2s1 | 41 | · | – | – | 54 | 79
O=C(NCc1ccco1)c1ccccc1-c1nc(-c2ccc(F)cc2)no1 | · | · | – | – | · | ·
Cc1nn(-c2ccc(C(=O)O)cc2)c(C)c1Oc1ccccc1O | – | – | – | – | · | ·
Cc1ccc(Cn2ncc3c(N4CCN(Cc5ccc(Cl)cc5)CC4)ncnc32)cc1 | – | – | – | – | · | ·
COc1ccc(/C=C(\C)c2nc(C)c(-c3ccccc3)c(=O)[nH]2)cc1 | · | · | – | – | · | ·
Cc1cccc2sc(NC(=O)CCNS(=O)(=O)c3cccc4nonc34)nc12 | – | – | – | – | · | ·
COC(=O)c1cc2c(ccn2-c2ccc(F)cc2)n1CC(C)C | 48 | – | – | – | 26 | 22
COc1ccc(OC)c(C2=Nn3c(nnc3-c3cc(OC)c(OC)c(OC)c3)SC2)c1 | 27.1 | – | – | – | 23.6 | 28.7
Cc1ccc(NC(=O)CSCC#N)cc1Cl | – | – | – | – | · | ·
COc1ccc(C(C)(C)C)cc1S(=O)(=O)N1CCC(C(N)=O)CC1 | 23 | – | – | – | – | –
Cc1cccc(C(=O)NCCNc2nc3cc(C)c(C)cc3cc2C)c1 | 45.0 | · | – | – | 29.5 | 33.1
O=C(COc1ccccc1Cl)c1ccc2c(c1)CCCC2 | 20.7 | – | – | – | – | –
CCCC(c1nnnn1Cc1cccs1)N1CCN(C2CCCC2)CC1 (stereo unspecified) | 24.9 | – | – | – | – | –
Cc1cccc(OCCNC(=O)c2ccc(Oc3ccc(C(F)(F)F)cc3[N+](=O)[O-])cc2)c1 | 22 | – | – | – | 28 | –
C=C(C)CNC(=S)NN=C1c2ccccc2-c2ccccc21 | 33 | · | – | – | 36 | 69
COc1ccc(C2c3[nH]c4ccccc4c3CCN2Cc2cccn2-c2ncccn2)cc1C (stereo unspecified) | 67 | · | – | – | 41 | 32
Cc1ccc(S(=O)(=O)N(CC(=O)NCCC2=CCCCC2)Cc2ccccc2)cc1 | 20.7 | – | – | – | – | –
COc1ccc(CN(CC2CCCO2)C(=O)c2cc3ccccc3oc2=O)cc1 (stereo unspecified) | 37 | · | – | – | – | –
CSc1nsc(SCC(=O)N2CCN(c3ccccc3)CC2)n1 | 29.0 | – | – | – | – | –
SMILES | NPY-Y1 antag | NPY Y2 blocker | NPY2 pot ag | NPY-Y1 PAM-ag | NPY1 antag conf | NPY2 antag ctr
Cc1cc(N2CCN(c3cccc(C)c3C)CC2)nc(-c2ccccc2)n1 | 20.9 | – | – | – | 21.8 | 17.4
C/C(=N\NC(=O)c1ccccc1[N+](=O)[O-])c1ccc(Br)s1 | – | · | – | – | · | ·
CC(C)C(=O)N1CCN(c2ccccc2NC(=O)c2ccc(C#N)cc2F)CC1 | 41.7 | · | – | – | – | –
c1ccc(-c2c[n+]3c(n2-c2ccccc2)CCC3)cc1 | · | · | – | – | · | ·
CCC(C)N(CCNC(=O)CC1Oc2ccccc2NC1=O)C1CCCCC1 (stereo unspecified) | – | – | – | – | · | ·
Cn1c2ccccc2c2cc(/C=C(\NC(=O)c3ccccc3)C(=O)O)ccc21 | · | · | – | – | · | ·
CC(C)(C)c1ccc(CN(Cc2ccccc2)C(c2ccccn2)c2nnnn2C(C)(C)C)cc1 (stereo unspecified) | – | – | – | – | · | ·
O=C(NO)c1ccc(OC(F)F)cc1 | – | – | – | – | · | ·
Cc1ccc(-n2c(C)cc(C(=O)COC(=O)c3ccc[nH]c3=O)c2C)cc1C | – | – | – | – | · | ·
O=c1[nH]nc(CNc2ccc(Cl)cc2Cl)c2ccccc12 | 24 | · | – | – | – | 25
Cc1ccc(CN2C(=O)CCC2C(=O)NCCCN2CCC(C)CC2)cc1 (stereo unspecified) | – | – | – | – | · | ·
CCCNNC(=O)C(O)(c1cccc(C)c1)c1cccc(C)c1 | 26 | – | – | – | – | –
O=[N+]([O-])c1cccc(-c2noc(COc3ccccc3)n2)c1 | 25 | · | – | – | – | –
COn1c(SCc2ccc(Cl)cc2)nc2ccccc2c1=O | 38 | – | – | – | 27 | 21
O=C(COc1ccccc1)Nc1ccc(S(=O)(=O)N2CCCCCC2)cc1 | – | – | – | – | · | ·
O=C(CSc1nc2ccccc2c(=O)n1Cc1ccco1)N1CCCC1 | – | · | – | – | · | ·
O=C(CCn1cccc1)Nc1cccc(F)c1 | – | – | – | – | · | ·
COC(=O)CSc1nc(-c2ccccc2)nc2ccc(F)cc12 | – | – | – | – | · | ·
Cc1nc(-c2ccccc2)sc1C(N)=O | – | – | – | – | · | ·
CCOC(=O)C1(Cc2ccccc2)CCN(Cc2cccn2-c2nccs2)CC1 | 29.0 | · | – | – | – | 21.8
CCN(Cc1ccccc1)C(c1ccncc1)c1nnnn1C(C)(C)C (stereo unspecified) | – | – | – | – | · | ·
CC1=C(C(=O)OC(C)C)C(c2cccs2)NC(=O)N1 (stereo unspecified) | – | · | – | – | · | ·
COC(=O)/C(=C\c1ccc2c(c1)c1ccccc1n2C)NC(=O)c1ccccc1 | – | – | – | – | · | ·
O=C(O)CC/C(=N\Nc1ccc(S(=O)(=O)N2CCCC2)cc1[N+](=O)[O-])c1cccs1 | – | – | – | – | · | ·
O=C(C1c2ccccc2C(=O)N2CCc3ccccc3C12)N1CCN(Cc2ccccc2)CC1 (stereo unspecified) | 22 | – | – | – | – | –
SMILES | NPY-Y1 antag | NPY Y2 blocker | NPY2 pot ag | NPY-Y1 PAM-ag | NPY1 antag conf | NPY2 antag ctr
CCc1nc(N[C@@H](CC(C)C)C(=O)O)c2oc3ccccc3c2n1 | 26 | – | – | – | – | 23
Cc1ccc(Cn2ncc(Cl)c(Cl)c2=O)cc1 | – | – | – | – | · | ·
Cc1ccnc(NC(=O)COc2c(C)cc(C)cc2[N+](=O)[O-])c1 | – | – | – | – | · | ·
O=C(Cn1nnc(-c2ccccc2F)n1)Nc1ccc2c(c1)OCO2 | – | – | – | – | · | ·
O=S(=O)(c1ccc2c(c1)OCCO2)N1CCN(c2nc(-c3cccnc3)nc3ccccc23)CC1 | – | · | – | – | · | ·
O=C(c1ccc2c(c1)OCO2)N(CC1CCCO1)C1(C(=O)NC2CCCC2)CCCCC1 (stereo unspecified) | 30 | – | – | – | – | –
CCSc1nnc(NC(=O)CCc2ccccc2)s1 | – | – | – | – | · | ·
O=C(N/N=C/c1cccc2nccnc12)c1ccccc1O | · | · | – | – | · | ·

Screening data from PubChem BioAssay.
